# ChEMBL document CHEMBL1926544, “Tyrosine-based 1-(S)-[3-hydroxy-2-(phosphonomethoxy)propyl]cytosine and -adenine ((S)-HPMPC and (S)-HPMPA) prodrugs: synthesis, stability, antiviral activity, and in vivo transport studies” (J Med Chem, 2011)
# Tests used:
# [1] = Antiviral activity against Cowpox virus Brighton infected in HFF cells incubated for 3 days by plaque reduction assay; format: functional, cell-based, Cowpox virus (Brighton Red)
# Human betaherpesvirus 5 = test: Antiviral activity against HCMV Towne infected in HFF cells incubated for 10 days by plaque reduction assay; format: functional, organism-based
# Summary of the method: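 Towne strain (plaque-purified P0) on HFF cells, about 100 plaques per well. Drug overlay (100 µM down to 0.03 µM), about 10 days incubation, crystal violet staining, microscopic plaques counted. IC50 from regression of % plaque reduction versus no-drug wells. Duplicate; ganciclovir as positive control.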
# Human alphaherpesvirus 1 = test: Antiviral activity against HSV1 KOS infected in HFF cells incubated for 3 days by plaque reduction assay; format: functional, organism-based
# Summary of the method: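 HFF monolayer plaque reduction, about 100 plaques per well. Drug overlay (100 µM down to 0.03 µM), about 3 days incubation, crystal violet staining, macroscopic plaques counted. IC50 from regression of % plaque reduction relative to no-drug wells. Duplicate; acyclovir run as positive control.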
# HFF = test: Cytotoxicity against HFF cells after 48 hrs by visual cytotoxicity observation assay; format: cell-based, Homo sapiens
# KB = test: Cytotoxicity against human KB cells after 48 hrs by crystal violet staining based spectrophotometric analysis; format: cell-based
# Summary of the method: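 KB cells at 5000 per well, left overnight at 37 °C. Compound added at eight concentrations in triplicate, 48 h at 37 °C in CO2 (two population doublings). Cells ethanol-fixed and crystal violet stained; dye eluted with acidified ethanol, read at 570 nm. IC50 by regression of % inhibition against log concentration.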
# Vaccinia virus = test: Antiviral activity against Vaccinia virus Copenhagen infected in HFF cells incubated for 3 days by plaque reduction assay; format: functional, organism-based, Orthopoxvirus vaccinia
# [2] = Half life in phosphate buffer at pH 6.5 at 37 degC by LC/MS analysis; format: physicochemical
# [3] = Half life in phosphate buffer at pH 7.4 at 37 degC assessed as half life by LC/MS analysis; format: physicochemical
# [4] = Half life in Sprague-Dawley rat intestinal homogenate at pH 6.5 by LC/MS analysis; format: ADME, tissue-based, Intestine
# Summary of the method: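 Compound stock (1 mg/ml, 400 µL) mixed with 260 µL buffer and 140 µL homogenate, 37 °C. Samples taken over time, quenched with methanol, centrifuged, supernatant analysed by LC-MS (C18, acetonitrile gradient in ammonium acetate pH 5.5). Run separately for each phosphorus diastereomer.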
# Plasma [5] = test: Drug level in CFW Swiss-Webster mouse plasma assessed as (S)-cHPMPA levels dosed at 10 mg equivalent of (S)-9-[3-hydroxy-2-(phosphonomethoxy)propyl]adenine/kg, po by LC-MS analysis; format: ADME, organism-based; conditions: in vivo
# Summary of the method: (§1)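 CFW Swiss-Webster mice, 4 weeks old, 25 g, fasted 18 h with water. Prodrug given by gavage in water at 10 mg eq (of HPMPA)/kg. Plasma by cardiac puncture at 1, 2, 3, 4 and 8 h, 5 mice per time point, one sample per mouse. Solid-phase extraction, then LC-MS (ESI positive) against internal-standard calibration curves.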
# Plasma [6] = test: Drug level in CFW Swiss-Webster mouse plasma dosed at 10 mg equivalent of (S)-9-[3-hydroxy-2-(phosphonomethoxy)propyl]adenine/kg, po by LC-MS analysis; format: ADME, organism-based; conditions: in vivo; summary of the method: as §1
# [7] = Human betaherpesvirus 5, Towne, HFF, 240 h
# [8] = Human alphaherpesvirus 1, KOS, HFF, 72 h
# [9] = Orthopoxvirus vaccinia, Copenhagen, HFF, 72 h
structure (smiles),measurement,setting,value
CC(C)(C)NC(=O)[C@H](N)Cc1ccc(OP2(=O)CO[C@@H](Cn3ccc(N)nc3=O)CO2)cc1 (mixture of isomers),IC50,"[1]; Cowpox virus, HFF, 72 h",20 µM
same,IC50,Human betaherpesvirus 5; [7],< 0.1 µM
same,IC50,Human alphaherpesvirus 1; [8],1.5 µM
same,IC50,"HFF; Homo sapiens, HFF, 48 h",> 100 µM
same,IC50,KB,> 100 µM
same,IC50,Vaccinia virus; [9],10 µM
CC(C)OC(=O)[C@@H](N)Cc1ccc(OP2(=O)CO[C@@H](Cn3ccc(N)nc3=O)CO2)cc1 (mixture of isomers; form 2),IC50,[1]; hff,10 µM
same,IC50,Human betaherpesvirus 5; hff,0.22 µM
same,IC50,Human alphaherpesvirus 1; hff,3 µM
same,IC50,Vaccinia virus; hff,8 µM
COC(=O)[C@H](Cc1ccc(O[P@]2(=O)CO[C@@H](Cn3cnc4c(N)ncnc43)CO2)cc1)NC(=O)[C@@H](N)C(C)C,half-life,[2],1.58 h
same,half-life,[3],0.25 h
same,half-life,[4],< 0.5 h
COC(=O)[C@@H](N)Cc1ccc(O[P@@]2(=O)CO[C@@H](Cn3ccc(N)nc3=O)CO2)cc1,half-life,[2],4.27 h
same,half-life,[3],2.02 h
same,half-life,[4],< 0.5 h
COC(=O)[C@@H](N)Cc1ccc(OP2(=O)CO[C@@H](Cn3cnc4c(N)ncnc43)CO2)cc1 (mixture of isomers; form 2),IC50,[1]; hff,3.5 µM
same,IC50,Human alphaherpesvirus 1; hff,35 µM
Nc1nc2c(ncn2COCCO)c(=O)[nH]1 [ACYCLOVIR],IC50,Human alphaherpesvirus 1; [8],0.6 µM
CC(C)CNC(=O)[C@@H](N)Cc1ccc(OP2(=O)CO[C@@H](Cn3cnc4c(N)ncnc43)CO2)cc1 (mixture of isomers; form 3),IC50,[1]; hff,2.5 µM
same,IC50,Human betaherpesvirus 5; hff,0.55 µM
same,IC50,Vaccinia virus; hff,1 µM
COC(=O)[C@H](N)Cc1ccc(OP2(=O)CO[C@@H](Cn3ccc(N)nc3=O)CO2)cc1 (mixture of isomers),IC50,"[1]; Cowpox virus, HFF, 72 h",35 µM
same,IC50,Human betaherpesvirus 5; [7],0.2 µM
same,IC50,Human alphaherpesvirus 1; [8],35 µM
same,IC50,"HFF; Homo sapiens, HFF, 48 h",> 100 µM
same,IC50,KB,> 100 µM
same,IC50,Vaccinia virus; [9],25 µM
CC(C)(C)NC(=O)[C@H](N)Cc1ccc(O[P@@]2(=O)CO[C@@H](Cn3ccc(N)nc3=O)CO2)cc1,half-life,[2],28.9 h
same,half-life,[3],10.5 h
same,half-life,[4],28.9 h
COC(=O)[C@H](N)Cc1ccc(O[P@]2(=O)CO[C@@H](Cn3ccc(N)nc3=O)CO2)cc1,half-life,[2],1.52 h
same,half-life,[3],0.35 h
same,half-life,[4],1.2 h
COC(=O)[C@H](Cc1ccc(O[P@@]2(=O)CO[C@@H](Cn3cnc4c(N)ncnc43)CO2)cc1)NC(=O)[C@@H](N)C(C)C,half-life,[2],5.77 h
same,half-life,[3],1.1 h
same,half-life,[4],< 0.5 h
CC(C)OC(=O)[C@@H](N)Cc1ccc(O[P@]2(=O)CO[C@@H](Cn3ccc(N)nc3=O)CO2)cc1,half-life,[2],2.02 h
same,half-life,[3],0.367 h
same,half-life,[4],< 0.5 h
C/C(=N\NC(N)=S)c1ccccn1,IC50,KB,3 µM
CC(C)CNC(=O)[C@@H](N)Cc1ccc(OP2(=O)CO[C@@H](Cn3cnc4c(N)ncnc43)CO2)cc1.Cl (mixture of isomers; form 2),Drug uptake,Plasma [5],80%
same,Drug uptake,Plasma [6],20%
same,IC50,[1]; hff,2 µM
same,IC50,Human betaherpesvirus 5; hff,1.3 µM
same,IC50,Human alphaherpesvirus 1; hff,35 µM
same,IC50,HFF; hff,100 µM
same,IC50,Vaccinia virus; hff,1.5 µM
COC(=O)[C@@H](N)Cc1ccc(O[P@@]2(=O)CO[C@@H](Cn3cnc4c(N)ncnc43)CO2)cc1,half-life,[2],5.5 h
same,half-life,[4],< 0.5 h
COC(=O)[C@@H](N)Cc1ccc(OP2(=O)CO[C@@H](Cn3cnc4c(N)ncnc43)CO2)cc1 (mixture of isomers; form 1),IC50,"[1]; Cowpox virus, HFF, 72 h",7 µM
same,IC50,Human betaherpesvirus 5; [7],0.45 µM
same,IC50,Human alphaherpesvirus 1; [8],25 µM
same,IC50,"HFF; Homo sapiens, HFF, 48 h",> 100 µM
same,IC50,KB,> 100 µM
same,IC50,Vaccinia virus; [9],3 µM
COC(=O)[C@@H](N)Cc1ccc(O[P@]2(=O)CO[C@@H](Cn3ccc(N)nc3=O)CO2)cc1,half-life,[2],0.933 h
same,half-life,[3],0.317 h
same,half-life,[4],< 0.5 h
